Key:
[1] = tested on: Human immunodeficiency virus 1; experiment: Antiviral activity against HIV1 isolate 063 harboring reverse transcriptase M41L/D67N/K70R/M184V/L210W/T215Y/K219E mutant gene by phenosense assay; format: functional, organism-based; details: Human immunodeficiency virus 1, isolate 063
Procedure, shortened: (§1)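 Recombinant-virus PhenoSense HIV assay run on a panel of 30 NRTI-resistant HIV-1 mutants and two wild-type viruses. Each virus is tested across increasing drug concentrations to give an inhibition curve and EC50. Fold change is the test recombinant EC50 divided by the EC50 of the drug-sensitive wild-type reference virus.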

[2] = tested on: Human immunodeficiency virus 1; experiment: Antiviral activity against HIV1 isolate 174 harboring reverse transcriptase M184V mutant gene obtained as site-directed mutant of NL4-3 by phenosense assay relative to wild type; format: functional; procedure, shortened: as §1
[3] = tested on: Human immunodeficiency virus 1; experiment: Antiviral activity against HIV1 isolate 069 harboring reverse transcriptase D67E/T69SSG/V75M/M184V/L210W/T215Y mutant gene by phenosense assay relative to wild type; format: functional; procedure, shortened: as §1
[4] = tested on: Human immunodeficiency virus 1; experiment: Antiviral activity against HIV1 isolate 063 harboring reverse transcriptase M41L/D67N/K70R/M184V/L210W/T215Y/K219E mutant gene by phenosense assay relative to wild type; format: functional; procedure, shortened: as §1
[5] = tested on: Human immunodeficiency virus 1; experiment: Antiviral activity against HIV1 isolate 153 harboring reverse transcriptase L74V mutant gene by phenosense assay; format: functional, organism-based; details: Human immunodeficiency virus 1, isolate 153; procedure, shortened: as §1
[6] = tested on: Human immunodeficiency virus 1; experiment: Antiviral activity against HIV1 isolate 200 harboring reverse transcriptase M41L/L210W/T215Y mutant gene by phenosense assay; format: functional, organism-based; details: Human immunodeficiency virus 1, isolate 200; procedure, shortened: as §1
[7] = tested on: Human immunodeficiency virus 1; experiment: Antiviral activity against HIV1 isolate 070 harboring reverse transcriptase 65R/S68G mutant gene by phenosense assay relative to wild type; format: functional; procedure, shortened: as §1
[8] = tested on: Human immunodeficiency virus 1; experiment: Antiviral activity against HIV1 isolate 157 harboring reverse transcriptase L74V/M184V mutant gene by phenosense assay; format: functional, organism-based; details: Human immunodeficiency virus 1, isolate 157; procedure, shortened: as §1
[9] = tested on: Human immunodeficiency virus 1; experiment: Antiviral activity against HIV1 isolate 194 harboring reverse transcriptase M41L/T215Y/M184V mutant gene by phenosense assay relative to wild type; format: functional; procedure, shortened: as §1
[10] = tested on: Human immunodeficiency virus 1; experiment: Antiviral activity against HIV1 isolate 188 harboring reverse transcriptase T215Y/M184V mutant gene by phenosense assay; format: functional, organism-based; details: Human immunodeficiency virus 1, isolate 188; procedure, shortened: as §1
[11] = tested on: Human immunodeficiency virus 1; experiment: Antiviral activity against HIV1 isolate 061 harboring reverse transcriptase M41L/D67N/K70R/M184V/L210W/T215Y/K219E mutant gene by phenosense assay relative to wild type; format: functional; procedure, shortened: as §1
[12] = tested on: Human immunodeficiency virus 1; experiment: Antiviral activity against HIV1 isolate 212 harboring reverse transcriptase L210W/T215Y mutant gene by phenosense assay relative to wild type; format: functional
Procedure, shortened: (§2)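 PhenoSense HIV recombinant virus assay: patient-derived HIV-1 with major NRTI resistance mutations tested against increasing drug concentrations to give inhibition curves. EC50 is the concentration giving 50% inhibition. Fold change is the test recombinant EC50 divided by the EC50 of a drug-sensitive wild-type reference virus. Panel of 30 NRTI-resistant isolates plus two wild-type viruses.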

[13] = tested on: Human immunodeficiency virus 1; experiment: Antiviral activity against HIV1 isolate 215 harboring reverse transcriptase D67N/K70E mutant gene by phenosense assay; format: functional, organism-based; details: Human immunodeficiency virus 1, isolate 215; procedure, shortened: as §2
[14] = tested on: Human immunodeficiency virus 1; experiment: Antiviral activity against HIV1 isolate 070 harboring reverse transcriptase 65R/S68G mutant gene by phenosense assay; format: functional, organism-based; details: Human immunodeficiency virus 1, isolate 070; procedure, shortened: as §1
[15] = tested on: Human immunodeficiency virus 1; experiment: Antiviral activity against HIV1 isolate 056 expressing wild type reverse transcriptase gene by phenosense assay; format: functional, organism-based; details: Human immunodeficiency virus 1, isolate 056
Procedure, shortened: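 In the PhenoSense recombinant virus assay, virus was tested against increasing drug concentrations. EC50 came from the inhibition curve and was compared with a drug-sensitive reference virus.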

[16] = tested on: Human immunodeficiency virus 1; experiment: Antiviral activity against HIV1 isolate 220 harboring reverse transcriptase K70E/M184V mutant gene by phenosense assay; format: functional, organism-based; details: Human immunodeficiency virus 1, isolate 220; procedure, shortened: as §2
[17] = tested on: Human immunodeficiency virus 1; experiment: Antiviral activity against HIV1 isolate 166 harboring reverse transcriptase L74V mutant gene obtained as site-directed mutant of NL4-3 by phenosense assay; format: functional, organism-based; details: Human immunodeficiency virus 1, isolate 166; procedure, shortened: as §1
[18] = tested on: Human immunodeficiency virus 1; experiment: Antiviral activity against HIV1 isolate 166 harboring reverse transcriptase L74V mutant gene obtained as site-directed mutant of NL4-3 by phenosense assay relative to wild type; format: functional; procedure, shortened: as §1
[19] = tested on: Human immunodeficiency virus 1; experiment: Antiviral activity against HIV1 isolate 162 harboring reverse transcriptase A62V/V75I/F77L/Y115F/F116Y/Q151M/M184V mutant gene by phenosense assay; format: functional, organism-based; details: Human immunodeficiency virus 1, isolate 162; procedure, shortened: as §1
[20] = tested on: Human immunodeficiency virus 1; experiment: Antiviral activity against HIV1 isolate 220 harboring reverse transcriptase K70E/M184V mutant gene by phenosense assay relative to wild type; format: functional; procedure, shortened: as §2
[21] = tested on: Human immunodeficiency virus 1; experiment: Antiviral activity against HIV1 isolate 180 harboring reverse transcriptase K65R mutant gene obtained as site-directed mutant of NL4-3 by phenosense assay relative to wild type; format: functional; procedure, shortened: as §1
[22] = tested on: Human immunodeficiency virus 1; experiment: Antiviral activity against HIV1 isolate 153 harboring reverse transcriptase L74V mutant gene by phenosense assay relative to wild type; format: functional; procedure, shortened: as §1
[23] = tested on: Human immunodeficiency virus 1; experiment: Antiviral activity against HIV1 isolate 204 harboring reverse transcriptase M41L/L210W/T215Y/M184V mutant gene by phenosense assay relative to wild type; format: functional; procedure, shortened: as §2
[24] = tested on: Human immunodeficiency virus 1; experiment: Antiviral activity against HIV1 isolate 160 harboring reverse transcriptase S68G/V75(I/T)/F77L/Y115F/F116Y /Q151M mutant gene by phenosense assay relative to wild type; format: functional; procedure, shortened: as §1
[25] = tested on: Human immunodeficiency virus 1; experiment: Antiviral activity against HIV1 isolate 069 harboring reverse transcriptase D67E/T69SSG/V75M/M184V/L210W/T215Y mutant gene by phenosense assay; format: functional, organism-based; details: Human immunodeficiency virus 1, isolate 069; procedure, shortened: as §1
[26] = tested on: Human immunodeficiency virus 1; experiment: Antiviral activity against HIV1 isolate 188 harboring reverse transcriptase T215Y/M184V mutant gene by phenosense assay relative to wild type; format: functional; procedure, shortened: as §1
[27] = tested on: Human immunodeficiency virus 1; experiment: Antiviral activity against HIV1 isolate 200 harboring reverse transcriptase M41L/L210W/T215Y mutant gene by phenosense assay relative to wild type; format: functional; procedure, shortened: as §1
[28] = tested on: Human immunodeficiency virus 1; experiment: Antiviral activity against HIV1 isolate 067 harboring reverse transcriptase A62V/D67G/T69SVG/V75I/T215I mutant gene by phenosense assay; format: functional, organism-based; details: Human immunodeficiency virus 1, isolate 067; procedure, shortened: as §1
[29] = tested on: Human immunodeficiency virus 1; experiment: Antiviral activity against HIV1 isolate 060 harboring reverse transcriptase M41L/D67N/K70R/L210W/T215Y/K219E mutant gene by phenosense assay relative to wild type; format: functional; procedure, shortened: as §1
[30] = tested on: Human immunodeficiency virus 1; experiment: Antiviral activity against HIV1 isolate 211 harboring reverse transcriptase D67N/K70R/T215F/K219E/M184V mutant gene by phenosense assay; format: functional, organism-based; details: Human immunodeficiency virus 1, isolate 211; procedure, shortened: as §2
[31] = tested on: Human immunodeficiency virus 1; experiment: Antiviral activity against HIV1 isolate 201 harboring reverse transcriptase M41L/L210W/T215Y mutant gene by phenosense assay relative to wild type; format: functional; procedure, shortened: as §2
[32] = tested on: Human immunodeficiency virus 1; experiment: Antiviral activity against HIV1 isolate 201 harboring reverse transcriptase M41L/L210W/T215Y mutant gene by phenosense assay; format: functional, organism-based; details: Human immunodeficiency virus 1, isolate 201; procedure, shortened: as §1
[33] = tested on: Human immunodeficiency virus 1; experiment: Antiviral activity against HIV1 isolate 185 harboring reverse transcriptase T215Y mutant gene by phenosense assay relative to wild type; format: functional; procedure, shortened: as §1
[34] = tested on: Human immunodeficiency virus 1; experiment: Antiviral activity against HIV1 isolate 217 harboring reverse transcriptase D67N/K70E/M184V mutant gene by phenosense assay relative to wild type; format: functional; procedure, shortened: as §2
[35] = tested on: Human immunodeficiency virus 1; experiment: Antiviral activity against HIV1 isolate 204 harboring reverse transcriptase M41L/L210W/T215Y/M184V mutant gene by phenosense assay; format: functional, organism-based; details: Human immunodeficiency virus 1, isolate 204; procedure, shortened: as §2

SMILES	EC50 [1]	fold change (FC) [2]	fold change (FC) [3]	fold change (FC) [4]	EC50 [5]	EC50 [6]	fold change (FC) [7]	EC50 [8]	fold change (FC) [9]	EC50 [10]	fold change (FC) [11]	fold change (FC) [12]	EC50 [13]	EC50 [14]	EC50 [16]	EC50 [17]	fold change (FC) [18]	EC50 [19]	fold change (FC) [20]	fold change (FC) [21]	also measured
CCCCCCCCCCCCCCCCOCCCOP(=O)(O)CO[C@H](C)Cn1cnc2c(N)ncnc21 [TENOFOVIR EXALIDEX]	5.2 nM	0.62	6.1	2.8	1.2 nM	6 nM	1.9	0.66 nM	1.6	1.7 nM	2.1	1.5	2.1 nM	3.6 nM	1.3 nM	1.5 nM	0.8	3.1 nM	0.71	2.6	EC50 [15]: 1.7 nM; fold change (FC) [22]: 0.66; fold change (FC) [23]: 1.4; fold change (FC) [24]: 2; EC50 [25]: 11 nM; fold change (FC) [26]: 0.9; fold change (FC) [27]: 3.2; EC50 [28]: 57 nM; fold change (FC) [29]: 3.3; EC50 [30]: 1.9 nM; fold change (FC) [31]: 3.5; EC50 [32]: 6.6 nM; fold change (FC) [33]: 2.7; fold change (FC) [34]: 0.78; EC50 [35]: 2.5 nM
C[C@H](Cn1cnc2c(N)ncnc21)OCP(=O)(O)O [TENOFOVIR ANHYDROUS]	1700 nM	0.54	4.7	2.2	480 nM	2200 nM	1.7	230 nM	1.3	620 nM	2.2	1.3	740 nM	1300 nM	470 nM	540 nM	0.69	1100 nM	0.61	2	EC50 [15]: 610 nM; fold change (FC) [22]: 0.62; fold change (FC) [23]: 1; fold change (FC) [24]: 2.3; EC50 [25]: 3600 nM; fold change (FC) [26]: 0.81; fold change (FC) [27]: 2.8; EC50 [28]: 17000 nM; fold change (FC) [29]: 4; EC50 [30]: 700 nM; fold change (FC) [31]: 3; EC50 [32]: 2300 nM; fold change (FC) [33]: 2.4; fold change (FC) [34]: 0.64; EC50 [35]: 790 nM
Nc1nc(NC2CC2)c2ncn([C@H]3C=C[C@@H](CO)C3)c2n1 [ABACAVIR]	14000 nM	2.6	26	7.9	3400 nM	5000 nM	3.2	9200 nM	5.4	7600 nM	9.1	2.1	2400 nM	5700 nM	10000 nM	3300 nM	1.9	> 52000 nM	5.9	2.6	EC50 [15]: 1500 nM; fold change (FC) [22]: 1.9; fold change (FC) [23]: 5; fold change (FC) [24]: 19; EC50 [25]: 47000 nM; fold change (FC) [26]: 4.3; fold change (FC) [27]: 2.8; EC50 [28]: 33000 nM; fold change (FC) [29]: 4.7; EC50 [30]: 7700 nM; fold change (FC) [31]: 2.4; EC50 [32]: 4200 nM; fold change (FC) [33]: 2.1; fold change (FC) [34]: 2.9; EC50 [35]: 8900 nM
Cc1cn([C@H]2C[C@H](N=[N+]=[N-])[C@@H](CO)O2)c(=O)[nH]c1=O [ZIDOVUDINE]	1600 nM	0.34	320	59	11 nM	2700 nM	0.44	6 nM	6.5	71 nM	58	7.6	6 nM	12 nM	4 nM	14 nM	0.5	4200 nM	0.13	0.51	fold change (FC) [22]: 0.41; fold change (FC) [23]: 3.9; fold change (FC) [24]: 93; EC50 [25]: 8700 nM; fold change (FC) [26]: 2.6; fold change (FC) [27]: 100; EC50 [28]: > 25000 nM; fold change (FC) [29]: 400; EC50 [30]: 190 nM; fold change (FC) [31]: 98; EC50 [32]: 2700 nM; fold change (FC) [33]: 38; fold change (FC) [34]: 0.15; EC50 [35]: 110 nM

Source: ChEMBL document CHEMBL1629690, “Development of hexadecyloxypropyl tenofovir (CMX157) for treatment of infection caused by wild-type and nucleoside/nucleotide-resistant HIV” (Antimicrob Agents Chemother, 2010)
